The whole screen tested about 85,000 compounds, of which about 940 (1.1%) were called active. The sample as a whole holds a higher share of actives than the screen did. Unmarked numbers belong to inactive results.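 Rule for the calls: active = viability at or below 50% in the single dose screen; inactive = viability above 50%.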
assay: antiproliferative effect on LL 47 fibroblasts – human, LL 47 cells, CellTiter-Glo luminescence, primary screen (AID 719); details: LL 47 human lung fibroblast viability, ATP luminescence; at 10 µM; hits give low values;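 note: compound exposure lasted 72 h before the ATP readout; 100% = median luminescence of untreated cell-only wells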
In short: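 Material: human lung fibroblast line LL 47, low passage; Evaluation: viability percentage against median untreated-cell control; Buffer or medium: 15% FBS in IMEM; Incubation: 72 h compound exposure at 37 °C after overnight plating; Dosing: 0.1% DMSO in all compound wells; Measured by: CellTiter-Glo luminescence.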

Row | Compound | viability
1 | COc1ccc(-c2nnco2)cc1OC | 103%
2 | COc1ccc(CNCCCO)cc1OC | 95.2%
3 | O=C(CSc1nnc(Cc2ccccc2)n1-c1ccccc1)N1CCOCC1 | 109%
4 | COc1cccc2cc(C(=O)N3CCN(C(=O)c4ccccc4)CC3)c(=O)oc12 | 92.4%
5 | Cc1ccccc1N1CCN(CCCOc2ccc3c(C)cc(=O)oc3c2)CC1 | 94%
6 | COC(=O)CSc1nc2c(c(C3CC=CCC3)c1C#N)CCC2 (stereo unspecified) | 101%
7 | O=C(NCCN1CCOCC1)c1c(F)c(F)c(F)c(F)c1F | 97.6%
8 | Cc1cc(C(=O)OC(C)C(=O)Nc2cccc(S(=O)(=O)N3CCOCC3)c2)c(C)o1 (stereo unspecified) | 30.6% (active)
9 | COc1ccccc1N1CCN(C(=O)CN(Cc2ccc(Cl)cc2)S(C)(=O)=O)CC1 | 98.3%
10 | COc1ccc(CC(=O)Nc2ccc(-c3nnc(-c4ccc(C)cc4)o3)cc2)cc1 | 30.9% (active)
11 | Cc1ccc(-n2c(SCC(=O)Nc3ccc4c(c3)OCO4)nnc2-c2ccoc2C)cc1 | 99%
12 | Nc1c(C(=O)NCc2ccccc2)nnn1Cc1cccc(Cl)c1 | 44.6% (active)
13 | O=C(NCCSCc1ccccc1)c1ccc(Cl)c(S(=O)(=O)N2CCOCC2)c1 | 92.8%
14 | CCOc1cc(N2CCOCC2)c(OCC)cc1NC(=O)COC(=O)[C@H](Cc1c[nH]c2ccccc12)NC(C)=O | 105%
15 | Cc1nc(NC(=O)CN(C)S(=O)(=O)c2ccc(Cl)cc2)sc1C | 98.6%
16 | C=CCn1c(SCC(=O)/C(C#N)=C(\C)N)nc2sc(C)c(C)c2c1=O | 34.3% (active)
17 | COc1ccc(N(CC(=O)NC2CCCCC2)C(=O)CNC(=O)c2ccco2)c(OC)c1 | 96.4%
18 | c1ccc(-n2nc3ccccc3n2)cc1 | 100%
19 | Cc1ccc(C)c(N2C(=O)CS/C2=N\NC(=O)c2ccccc2Cl)c1 | 101%
20 | Cc1cc(C)n(-c2nnc(C)n2NC(=O)c2cccc(Cl)c2)n1 | 94.7%
21 | CCOc1cccc(-n2nnnc2-c2ccc(OC)cc2)c1 | 47.7% (active)
22 | Cc1cccc(N2CCN(C(=O)c3cnn4c(C(F)F)cc(-c5ccccc5)nc34)CC2)c1C | 87.9%
23 | CC1=C/C(=N\OS(=O)(=O)c2ccccc2)C=CC1=O | 1.44% (active)
24 | Cc1ccc(OCC(=O)Nc2ccc(-c3nnc(-c4ccco4)o3)cc2)cc1 | 91.8%

Row | Compound | viability
25 | Cc1cc(C)c2c(n1)nn1c(N3CCOCC3)cc(C)nc21 | 82.4%
26 | COc1cccc(NC(=O)CN(C)S(=O)(=O)c2ccc(C)cc2)c1 | 93.1%
27 | Cc1ccc(Nc2nnc(SCc3ccccc3)s2)cc1 | 102%
28 | Fc1ccccc1/C=C1\CCCC2=C1Nc1ncnn1C2c1ccccc1F (stereo unspecified) | 3.89% (active)
29 | CCCn1c(=O)c2ccccc2n2c(SCC(=O)/C(C#N)=C(\C)N)nnc12 | 93.4%
30 | COC(=O)c1cccc(-n2[nH]nnc2=S)c1 | 102%
31 | CCOC(=O)N1CCN(C(=O)c2nn(-c3ccc(C)cc3)c(=O)c3c2c2ccccc2n3C)CC1 | 19.7% (active)
32 | CCOC(=O)Nc1sc(C(=O)N(C)C)c(C)c1C(=O)OCC | 89.5%
33 | CCn1nnnc1SCC(=O)c1ccc(C)cc1C | 99.4%
34 | Cc1ccc(NC(=S)NC(NC(=O)Cc2cccc3ccccc23)C(Cl)(Cl)Cl)cc1 (stereo unspecified) | 49.6% (active)
35 | CCOC(=O)c1nnn(-c2nonc2-n2cccc2)c1CN1CCC(C(=O)OCC)CC1 | 95%
36 | CC(OC(=O)CN1C(=O)C2CCCCC2C1=O)C(=O)Nc1ncc(Cl)cc1Cl (stereo unspecified) | 98.2%
37 | N#CC1=C(N)Oc2c(sc3ccccc23)C1c1ccco1 (stereo unspecified) | 20.2% (active)
38 | Cc1ccc(-c2noc(CSc3nnc(-c4ccncc4)n3-c3ccc(F)cc3)n2)cc1 | 80.8%
39 | COc1ccc(C2CC(c3cccs3)=Nc3ccccc3S2)cc1OC (stereo unspecified) | 93.6%
40 | CC(C)C(=O)NC(NC(=S)NC1CCS(=O)(=O)C1)C(Cl)(Cl)Cl (stereo unspecified) | 104%
41 | COc1ccccc1Nc1nc(N)nc(CN(C)C2CCCCC2)n1 | 94.3%
42 | CC(C)CCNc1nc(N2CCCC2)c2c(c1C#N)CCN(C)C2 | 30.8% (active)
43 | CCN1CCc2c(C#N)c(NCc3ccccc3)nc(NCCO)c2C1 | 86.2%
44 | Cc1ccc(NC(=O)CCN2CCc3ccccc3C2)cc1 | 94.5%
45 | Cc1ccc(-n2c(SCC(=O)NCc3ccc4c(c3)OCO4)nnc2-c2cccnc2)c(C)c1 | 95.8%
46 | Cc1nc(NC(=O)C2CCCCC2)sc1C | 108%
47 | CC(C)(C)NC(=O)Cn1c(SCC(=O)Nc2nccs2)nc2ccccc21 | 93.8%
48 | O=C(c1ccccc1Oc1ccccc1)N1CCN(c2ccc(F)cc2)CC1 | 99.7%

Row | Compound | viability
49 | COC(=O)c1cc2nc(-c3ccccc3)cc(C(F)(F)F)n2n1 | 97.7%
50 | N=c1c2c3c(sc2nc2n1CCCCC2)CCCC3 | 102%
51 | OCCCN1c2ccccc2Nc2nnc(-c3ccccc3)cc21 | 89.3%
52 | Cc1ccc(S(=O)(=O)NCCN2CCOCC2)cc1C | 108%
53 | Cc1ccc(CN(C(=O)c2sc3ccccc3c2Cl)C2CCS(=O)(=O)C2)cc1 (stereo unspecified) | 89.4%
54 | O=C(NCc1ccccc1)C1CCCN(S(=O)(=O)c2cccs2)C1 (stereo unspecified) | 94.6%
55 | CC(=O)c1cccc(NC(=O)Nc2ccc(C)cc2)c1 | 109%
56 | CC(=O)Nc1ccc(S(=O)(=O)N2CCN(C(=O)c3ccccc3F)CC2)cc1 | 105%
57 | Cc1ccc(-n2c(CNc3ccc(F)cc3)nnc2SCC(=O)N2CCOCC2)cc1 | 2.59% (active)
58 | Cc1cc(SCC(=O)c2ccccc2)nc(SCC(=O)c2ccccc2)n1 | 102%
59 | C/C=C/C(=O)Nc1nnc(C(C)C)s1 | 103%
60 | O=C(CN1CCCCCC1)N1c2ccccc2Sc2ccc(C(F)(F)F)cc21 | 96%
61 | COC(=O)c1cc(OC)ccc1-c1ccc(OC)cc1 | 90.1%
62 | C/C(=N\NC(=O)c1nc(C)cc(C)n1)c1ccccc1 | 106%
63 | COC(=O)c1ccccc1Sc1c(/C=N/OCc2ccc(Cl)cc2)c(C(F)(F)F)nn1C | 92.7%
64 | O=C(CC(O)(C(F)(F)F)C(F)(F)F)Nc1ccc(Cl)c(Cl)c1 | 22.4% (active)
65 | N/C(=N\OC(=O)Nc1ccc(Cl)c(Cl)c1)c1ncc(C(F)(F)F)cc1Cl | 97.2%
66 | Nc1nonc1-c1nc2ccccc2n1Cc1ccc(F)cc1 | 52.3%
67 | O=C(c1cc2sccc2n1Cc1ccc(F)cc1)N1CCc2ccccc21 | 95.6%
68 | Cc1ccc(NC(=O)N2CCC(c3nc4c(nnn4Cc4c(F)cccc4Cl)c(=O)[nH]3)CC2)cc1 | 95%
69 | CCc1ccc(NC(=O)CN2C(=O)CSC2=O)cc1 | 100%
70 | Cn1c(C(=O)NCCN2CCc3ccccc3C2)cc2c(=O)[nH]c3ccccc3c21 | 93.3%
71 | COc1ccccc1NC1=NC(c2ccc(Cl)cc2)N=C(N)N1 (stereo unspecified) | 45.8% (active)
72 | O=C(/C=C/NNC(=O)c1cccc(Br)c1)c1ccccc1 | 80.9%

Row | Compound | viability
73 | COC(=O)COc1ccc(S(=O)(=O)Nc2ccc(NC(C)=O)cc2)cc1 | 104%
74 | COc1ccc(NC(=O)CCN2CCCC2)c(OC)c1 | 104%
75 | CN(C)c1ccnc2sc3c(=O)n(-c4ccc(Cl)cc4)cnc3c12 | 102%
76 | O=C(c1cccc(C(=O)N2CCN(c3ccc(F)cc3)CC2)c1)N1CCN(c2ccc(F)cc2)CC1 | 97.2%
77 | Cc1cc(C)cc(N(CC(=O)N2CC=C(c3ccccc3)CC2)S(=O)(=O)c2c(C)noc2C)c1 | 95.6%
78 | Cc1cccc(NC(=O)Nc2cccc(Oc3c(F)c(F)c(F)c(F)c3F)c2)c1 | 49.6% (active)
79 | CCCc1[nH]nc2c1C(c1ccc(OC(=O)c3ccco3)cc1)C(C#N)=C(N)O2 (stereo unspecified) | 95.1%
80 | COC(=O)Nc1nc2ccc(Sc3ccccc3)cc2[nH]1 | 47.2% (active)
81 | CN(Cc1ccccc1)C(=O)COc1ccccc1 | 104%
82 | Cc1nc2ccc(C(=O)O)cc2[nH]1 | 104%
83 | CCOc1ccc(Cn2nnc(C(=O)NCc3ccccc3)c2N)cc1 | 84.8%
84 | CCN(CC)C(=O)CSc1nnc(-c2cccc(OC)c2)o1 | 101%
85 | CCCc1nc2sc3c(c2c(=O)n1NC(=O)CCCl)CCCC3 | 80.4%
86 | COC(=O)c1ccccc1NC(=O)Cc1ccccc1OC | 102%
87 | O=C(Nc1cccc(F)c1)c1ccc(S(=O)(=O)N2CCCC2)cc1 | 109%
88 | CC(C)c1nc2ccc(C(=O)O)cc2[nH]1 | 98.8%
89 | CCCNC(=O)CN(Cc1ccccc1F)S(=O)(=O)c1ccc(C)cc1 | 105%
90 | CCCCC(C(=O)OCC(=O)c1ccc(OC)cc1)N1C(=O)c2ccccc2C1=O (stereo unspecified) | 93.2%
91 | COc1ccc(-c2nc3ccccc3n2CCC(C)C)cc1OC | 99.3%
92 | Oc1c(CN2CCN(c3ccc(F)cc3)CC2)cc(Cl)c2cccnc12 | 22.4% (active)
93 | Cc1cc(Br)ccc1NC(=O)C1CCCO1 (stereo unspecified) | 91.1%
94 | COc1ccccc1-n1nnnc1S(=O)(=O)Cc1ccc(Cl)cc1 | 25% (active)
95 | CCOc1cccc(-c2nnc3sc(COc4ccc(OC)cc4)nn23)c1 | 99.8%
96 | CCC(c1nnnn1C(C)(C)C)N(Cc1cc2cccc(C)c2n2nnnc12)C1CCCC1 (stereo unspecified) | 95.7%
